Published values gathered from unrelated publications.
Protocols differ between the studies behind these lines.
ABL1 Y253F: Tyrosine-protein kinase ABL1 (ABL1, Homo sapiens, UniProt P00519, Y253F)
ABL1 Y253F phosphorylated: Tyrosine-protein kinase ABL1, phosphorylated (ABL1, Homo sapiens, UniProt P00519, Y253F)
ABL1 T315I non-phosphorylated: Tyrosine-protein kinase ABL1, non-phosphorylated (ABL1, Homo sapiens, UniProt P00519, T315I)
ABL1 Q252H non-phosphorylated: Tyrosine-protein kinase ABL1, non-phosphorylated (ABL1, Homo sapiens, UniProt P00519, Q252H)
ABL1 non-phosphorylated: Tyrosine-protein kinase ABL1, non-phosphorylated (ABL1, Homo sapiens, UniProt P00519)
ABL1 F317L phosphorylated: Tyrosine-protein kinase ABL1, phosphorylated (ABL1, Homo sapiens, UniProt P00519, F317L)
ABL1 Q252H: Tyrosine-protein kinase ABL1 (ABL1, Homo sapiens, UniProt P00519, Q252H)
ABL1 M351T: Tyrosine-protein kinase ABL1 (ABL1, Homo sapiens, UniProt P00519, M351T)
ABL1 T315I phosphorylated: Tyrosine-protein kinase ABL1, phosphorylated (ABL1, Homo sapiens, UniProt P00519, T315I)
ABL1 phosphorylated: Tyrosine-protein kinase ABL1, phosphorylated (ABL1, Homo sapiens, UniProt P00519)

Structure (SMILES) | target | assay | conditions | remaining binding [%]
CN1CCN(c2ccc(Nc3nccc(-c4cccc([N+](=O)[O-])c4)n3)cc2C(F)(F)F)CC1 | ABL1 Y253F | binding | 10 µM | 4
CS(=O)(=O)N1CCCC(NC(=O)[C@H](CCC2CCCCC2)NC(=O)c2ccc(CNC(=O)c3cnc4ccccn34)cc2)C1 (stereo partly shown) | ABL1 Y253F phosphorylated | cell-free assay, competition with immobilised ligand | 0.1 µM | 76
O=C(c1ccc(Nc2ncc(Cl)c(-c3ccc(Cl)s3)n2)cc1)N1CCC(N2CCCC2)CC1 | ABL1 T315I non-phosphorylated | binding, competition with immobilised ligand | 1 µM | 0
CCC(=O)N[C@@H]1CC[C@H](C(=O)N(C)c2ccc(-c3nc4ccccc4o3)cc2)C1 | ABL1 Q252H non-phosphorylated | cell-free assay, competition with immobilised ligand | 1 µM | 77
FC(F)(F)Oc1cccc(-c2cnc3ccc(-c4ccncc4)nn23)c1 | ABL1 non-phosphorylated | cell-free assay, competition with immobilised ligand | 5 µM | 68
O=C(NCCCN1CCOCC1)c1ccc(Nc2ncc(Cl)c(-c3ccc(Cl)s3)n2)cc1 | ABL1 F317L phosphorylated | binding, competition with immobilised ligand | 1 µM | 80
CC1=C(C#N)C(c2ccc3c(c2)c(NC(=O)c2ccccc2C)nn3C)C(C#N)=C(C)N1 | Tyrosine-protein kinase ABL1, non-phosphorylated (ABL1, Homo sapiens, UniProt P00519, F317I) | binding, competition with immobilised ligand | 1 µM | 100
F[C@@H]1CCN(c2nccc(-c3cnn4ncccc34)n2)C1 | ABL1 Q252H | binding | 1 µM | 93
O=C(Nc1c[nH]nc1C(=O)NC1CCNCC1)c1cc(F)cc(F)c1 | ABL1 Q252H non-phosphorylated | binding, competition with immobilised ligand | 1 µM | 100
O=C(NCCCN1CCOCC1)c1ccc(Nc2nccc(-c3cc4ccccc4s3)n2)cc1 | ABL1 non-phosphorylated | binding, competition with immobilised ligand | 1 µM | 37
C[C@@H]1CCN(c2nccc(-c3cnn4ncccc34)n2)C1 | ABL1 M351T | binding | 1 µM | 100
COC(=O)Nc1nc2ccc(C(=O)c3ccccc3)cc2[nH]1 | ABL1 T315I phosphorylated | cell-free assay, competition with immobilised ligand | 10 µM | 3.2
COc1ncc2cc3ccccc3nc2c1C#N | ABL1 Q252H non-phosphorylated | cell-free assay, competition with immobilised ligand | 5 µM | 100
c1cnn2ncc(-c3ccnc(N4CCC45COC5)n3)c2c1 | ABL1 M351T | binding | 1 µM | 48
O=C(c1ccc(Nc2nccc(-c3cc4ccccc4s3)n2)cc1)N1CCC(N2CCCC2)CC1 | ABL1 phosphorylated | binding, competition with immobilised ligand | 1 µM | 21
CN(C)c1nccc(-c2cnn3ncccc23)n1 | ABL1 M351T | binding | 1 µM | 100
COc1cnc(Nc2cccc(S(N)(=O)=O)c2)nc1N1CCN(c2ccccc2)CC1 | ABL1 T315I non-phosphorylated | binding, competition with immobilised ligand | 1 µM | 89
N[C@@H]1CCN(c2nccc(-c3cnn4ncccc34)n2)C1 | ABL1 Y253F | binding | 1 µM | 62
O=C(NCC1CCOCC1)c1n[nH]cc1NC(=O)c1c(F)cccc1F | Tyrosine-protein kinase ABL1, phosphorylated (ABL1, Homo sapiens, UniProt P00519, F317I) | binding, competition with immobilised ligand | 1 µM | 84

Structure (SMILES) | target | assay | conditions | remaining binding [%]
CS(=O)(=O)NCC[C@H](NC(=O)c1cncc2c1cnn2-c1ccc(F)cc1)c1ccnc(S(C)(=O)=O)c1 | ABL1 Y253F phosphorylated | cell-free assay, competition with immobilised ligand | 1 µM | 95
O=C(c1ccc(Nc2ncc(Cl)c(-c3cc4ccccc4s3)n2)cc1)N1CCC(N2CCCC2)CC1 | ABL1 phosphorylated | binding, competition with immobilised ligand | 1 µM | 26
CNC(=O)[C@@H]1CC[C@@H](n2c(-c3ccc4cnccc4c3)nc3ccc(C(=O)NCc4cccc(C(N)=O)c4)cc32)C1 | ABL1 Y253F phosphorylated | binding, competition with immobilised ligand | 1 µM | 100
COc1ccnn2ncc(-c3ccnc(N(C)C)n3)c12 | ABL1 Q252H | binding | 1 µM | 82
CCS(=O)(=O)c1cc2cc(C[C@](O)(CC(C)(C)c3ccc(F)cc3C(N)=O)C(F)(F)F)[nH]c2cn1 | ABL1 F317L phosphorylated | cell-free assay, competition with immobilised ligand | 1 µM | 90
COc1cnc(Nc2cccc(S(N)(=O)=O)c2)nc1N1CCN(c2ccccc2)C(=O)C1 | Tyrosine-protein kinase ABL1, phosphorylated (ABL1, Homo sapiens, UniProt P00519, H396P) | binding, competition with immobilised ligand | 1 µM | 97
Cc1cnc(Nc2ccc(C(=O)N3CCC(N4CCCC4)CC3)cc2)nc1-c1cc2ccccc2s1 | Tyrosine-protein kinase ABL1, non-phosphorylated (ABL1, Homo sapiens, UniProt P00519, F317L) | binding, competition with immobilised ligand | 1 µM | 59
Nc1ncc2c(n1)-c1c([nH]c3ccc(C#CC4CC4)cc13)CCCC2 | ABL1 non-phosphorylated | binding, competition with immobilised ligand | 1 µM | 95
C=CC(=O)N1CCC(C(=O)NCC(=O)N2CCN(c3nc(-c4cnc(N)nc4C(F)F)nc(N4CCOCC4)n3)CC2)CC1 | ABL1 non-phosphorylated | binding, competition with immobilised ligand | 1 µM | 80
C[C@@H](c1ccc(-n2cnc3c(N)ncnc32)cc1)N1CCc2nn(C)c(Cc3ccccc3)c2C1=O | ABL1 non-phosphorylated | binding, competition with immobilised ligand | 0.1 µM | 15
c1cncc(-c2cccc(Nc3nccc(NC4CCCCC4)n3)c2)c1 | ABL1 T315I phosphorylated | binding, competition with immobilised ligand | 10 µM | 73
CO[C@H]1CC[C@H](CNc2ccc(S(=O)(=O)NC(=O)c3ccc(N4CCN(CC5=C(c6ccc(Cl)cc6)CC(C)(C)CC5)CC4)cc3Oc3cnc4[nH]ccc4c3)cc2[N+](=O)[O-])CC1 | Tyrosine-protein kinase ABL1, phosphorylated (ABL1, Homo sapiens, UniProt P00519, E255K) | binding, competition with immobilised ligand | 1 µM | 74
CC1CCCN1c1nccc(-c2cnn3ncccc23)n1 (stereo not shown) | ABL1 phosphorylated | binding | 1 µM | 96
CN(C(=O)c1ccccc1)c1cc(N(C)c2ccc3c(c2)CCc2ccc(C(=O)NCCN4CCOCC4)cc2C3=O)ccc1F | ABL1 F317L phosphorylated | cell-free assay, competition with immobilised ligand | 1 µM | 68
CN(CCCC(F)(F)F)c1nccc(-c2cnn3ncccc23)n1 | Tyrosine-protein kinase ABL1 (ABL1, Homo sapiens, UniProt P00519, H396P) | binding | 1 µM | 95
CCCCN(CCCC)C(=O)CN1C[C@@H](c2cc(OC)c3c(c2)OCO3)[C@H](C(=O)O)[C@H]1CC(C)(C)CCC | ABL1 F317L phosphorylated | cell-free assay, competition with immobilised ligand | 1 µM | 93.5
N#Cc1ccccc1CSc1nnc2c(n1)[nH]c1ccccc12 | ABL1 phosphorylated | binding, competition with immobilised ligand | 10 µM | 94
CCN1CCN(Cc2ccc(C(=O)Nc3ccc(C)c(Oc4ccc5c(c4)CC(=O)N5)c3)cc2C(F)(F)F)CC1 | ABL1 T315I non-phosphorylated | binding, competition with immobilised ligand | 1 µM | 16
